Measurements: ChEMBL document CHEMBL4823320, “SAR of novel benzothiazoles targeting an allosteric pocket of DENV and ZIKV NS2B/NS3 proteases” (Bioorg Med Chem, 2021)

Key:
[1] = target: Genome polyprotein (dengue virus type 2, UniProt P29990); assay: Inhibition of DENV2 NS2B-NS3 protease expressed in Escherichia coli BL21(DE3) using Boc-Gly-Arg-Arg-AMC as substrate by FRET assay
Procedure, shortened: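 Recombinant His-tagged NS2B/NS3 protease, expressed in E. coli BL21-Gold (DE3) (1 mM IPTG, 20 °C, 16 h) and purified by Ni affinity and size exclusion. Assayed in 50 mM Tris pH 9.0, 20% glycerol, 1 mM Chaps, with 100 μM Boc-Gly-Arg-Arg-AMC. Fluorescence read every 30 s for 10 min at 25 °C; inhibitor 0.01–100 μM. IC50 from a four-parameter fit of hydrolysis rate; ≥3 independent experiments.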

[2] = target: Nonstructural protein 3 (Zika virus, UniProt A0A024AXB9); assay: Inhibition of ZIKV NS2B-NS3 protease expressed in Escherichia coli BL21(DE3) using Boc-Gly-Arg-Arg-AMC as substrate by FRET assay
Procedure, shortened: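 His-tagged ZIKV NS2B/NS3 protease in 50 mM Tris pH 9.0, 20% glycerol, 1 mM CHAPS with 100 µM Boc-Gly-Arg-Arg-AMC. Dilution series 0.01–100 µM, read every 30 s for 10 min at 25 °C. IC50 from a four-parameter fit of hydrolysis rate; mean ± SD of ≥3 independent measurements.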

[3] = target: Nonstructural protein 3 (Zika virus) (UniProt A0A024AXB9); assay: Inhibition of ZIKV NS2B-NS3 protease expressed in Escherichia coli BL21(DE3) using Boc-Gly-Arg-Arg-AMC as substrate at 20 uM by FRET assay
Procedure, shortened: (§1)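 His-tagged NS2B/NS3 protease, purified by Ni affinity and size exclusion, in 50 mM Tris pH 9.0, 20% glycerol, 1 mM CHAPS with 100 µM Boc-Gly-Arg-Arg-AMC. Fluorescence is read every 30 s for 10 min at 25 °C. Percent inhibition is at a single inhibitor concentration of 20, 100 or 200 µM; ≥3 independent measurements.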

[4] = target: Genome polyprotein (dengue virus type 2) (UniProt P29990); assay: Inhibition of DENV2 NS2B-NS3 protease expressed in Escherichia coli BL21(DE3) using Boc-Gly-Arg-Arg-AMC as substrate at 20 uM by FRET assay; procedure, shortened: as §1
[5] = target: Prothrombin (Homo sapiens) (UniProt P00734); assay: Inhibition of Thrombin (unknown origin) assessed as residual enzyme activity at 20 uM by FRET assay relative to control
Procedure, shortened: (§2)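 Compound at 20 µM, read every 30 s for 10 min at 25 °C. Residual activity is relative to DMSO control; mean ± SD, ≥3 independent measurements.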

[6] = target: Urokinase-type plasminogen activator (Homo sapiens) (UniProt P00749); assay: Inhibition of Urokinase plasminogen activator (unknown origin) assessed as residual enzyme activity at 20 uM by FRET assay relative to control
Procedure, shortened: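 Urokinase plasminogen activator in 50 mM Tris pH 7.4, 50 mM NaCl, 0.5 mM EDTA with 240 µM Z-Gly-Gly-Arg-AMC. Compound at 20 µM, read every 30 s for 10 min at 25 °C. Residual activity is relative to DMSO control; mean ± SD, ≥3 independent measurements.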

[7] = system: Severe acute respiratory syndrome coronavirus 2; assay: Inhibition of SARS-CoV-2 Main protease assessed as residual enzyme activity at 20 uM by FRET assay relative to control
Procedure, shortened: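 Compound at 20 μM; fluorescence read every 30 s for 10 min at 25 °C. Residual activity expressed relative to DMSO control; mean of ≥3 independent measurements.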

[8] = target: T1, Sortase A (Staphylococcus aureus) (UniProt Q9S446); assay: Inhibition of staphylococcus aureus Sortase A protease assessed as residual enzyme activity at 20 uM by FRET assay relative to control; procedure, shortened: as §2
T1 sequence (whole entry): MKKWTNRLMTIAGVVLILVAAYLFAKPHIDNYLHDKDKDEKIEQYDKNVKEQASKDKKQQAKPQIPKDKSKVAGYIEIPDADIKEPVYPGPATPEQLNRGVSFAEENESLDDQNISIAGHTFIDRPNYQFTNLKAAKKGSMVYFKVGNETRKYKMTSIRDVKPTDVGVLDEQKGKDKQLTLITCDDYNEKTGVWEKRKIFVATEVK

[9] = target: Chymotrypsin (Homo sapiens) (UniProt Q99895+P17538+P40313+Q6GPI1); assay: Inhibition of Chymotrypsin (unknown origin) assessed as residual enzyme activity at 20 uM by FRET assay relative to control; assay type: protein assay
Procedure, shortened: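 α-Chymotrypsin in 50 mM Tris pH 8.0, 100 mM NaCl with Succ-Leu-Tyr-AMC. Compound at 20 µM, read every 30 s for 10 min at 25 °C. Residual activity is relative to DMSO control; mean ± SD, ≥3 independent measurements.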

[10] = target: Trypsin (Homo sapiens) (UniProt P07477+P07478+P35030); assay: Inhibition of Trypsin (unknown origin) assessed as residual enzyme activity at 20 uM by FRET assay relative to control; assay type: protein assay
Procedure, shortened: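 Trypsin in 50 mM Tris pH 8.0, 100 mM NaCl, 5 mM EDTA with 40 µM Z-Phe-Arg-AMC. Compound at 20 µM, read every 30 s for 10 min at 25 °C. Residual activity is relative to DMSO control; mean ± SD, ≥3 independent measurements.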

[11] = Inhibition of Rhodesain (unknown origin) assessed as residual enzyme activity at 20 uM by FRET assay relative to control
Procedure, shortened: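 Compound at 20 µM, fluorescence read every 30 s for 10 min at 25 °C. Residual activity is relative to DMSO control; mean ± SD, ≥3 independent measurements.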

[12] = Chemical stability of compound in tris assay buffer at pH 9 measured after 90 mins by HPLC/MS analysis; assay type: physicochemical; details: pH 9, 1.5 h
Procedure, shortened: (§3)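 Compound incubated in protease assay buffer (Tris pH 9.0) under simulated assay conditions and analysed by HPLC/MS after 15 min, 90 min and 20 h. Stability is the compound peak integral in the 210 nm UV trace as a proportion of the total integral.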

[13] = Chemical stability of compound in cell culture conditions at pH 7.4 HEPES buffer measured after 90 mins by HPLC/MS analysis; assay type: physicochemical; details: read-out: Stabilty
Procedure, shortened: (§4)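 Compound incubated under simulated cell-assay conditions (HEPES pH 7.4) and analysed by HPLC/MS after 15 min, 90 min and 20 h. Stability is the compound peak integral in the 210 nm UV trace as a fraction of the total integral.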

[14] = Chemical stability of compound in tris assay buffer at pH 9 measured after 20 hrs by HPLC/MS analysis; assay type: physicochemical; details: pH 9, 20 h; procedure, shortened: as §3
[15] = Chemical stability of compound in tris assay buffer at pH 9 measured after 15 mins by HPLC/MS analysis; assay type: physicochemical; details: pH 9, 0.25 h; procedure, shortened: as §3
[16] = Chemical stability of compound in cell culture conditions at pH 7.4 HEPES buffer measured after 20 hrs by HPLC/MS analysis; assay type: physicochemical; details: read-out: Stabilty; procedure, shortened: as §4
[17] = Chemical stability of compound in cell culture conditions at pH 7.4 HEPES buffer measured after 15 mins by HPLC/MS analysis; assay type: physicochemical; details: read-out: Stabilty; procedure, shortened: as §4

SMILES	IC50 [1] [µM]	IC50 [2] [µM]	inhibition [4] [%]	other results
O=C(Nc1nc2cc(O)c(O)cc2s1)c1ccc(-c2ccccc2)cc1	7.8	1.22	–	–
O=C(Nc1ccc(I)cc1)c1nc2cc(O)c(O)cc2s1	2.48	1.3	–	–
O=C(Nc1nc2cc(O)c(O)cc2s1)c1ccc(Cl)c(Cl)c1	4.86	–	–	inhibition [3]: 39%
Cc1ccc(S(=O)(=O)N[C@@H](C)C(=O)Nc2nc3cc(O)c(O)cc3s2)cc1	–	6.48	39	–
O=C(Nc1nc2cc(O)c(O)cc2s1)C(c1ccc(Cl)cc1)c1ccc(Cl)cc1	–	0.96	58	–
O=C(Nc1ccccc1)[C@@H]1CCCCN1C(=O)c1cc2cc(O)c(O)cc2o1	4.73	2.9	–	Activity [5]: 93%; Activity [6]: 94%; Activity [7]: 57%; Activity [8]: 74%; Activity [9]: 77%; Activity [10]: 95%; Activity [11]: 90%
O=C(C[C@H](NC(=O)c1ccccc1)C(=O)Nc1nc2cc(O)c(O)cc2s1)Nc1ccccc1	9.95	5.48	–	–
O=C(Nc1ccccc1)c1cc2cc(O)c(O)cc2s1	2.73	1.59	–	–
O=C(Nc1ccccc1)[C@@H]1CCCN1C(=O)c1cc2cc(O)c(O)cc2o1	6.43	2.43	–	Stabilty [12]: 83%; Activity [5]: 81%; Activity [6]: 82%; remaining at 1.5 h [13]: 95%; Stabilty [14]: 83%; Activity [7]: 99%; Stabilty [15]: 83%; Activity [8]: 81%; remaining at 20 h [16]: 95%; Activity [9]: 78%; remaining at 0.25 h [17]: 95%; Activity [10]: 88%; Activity [11]: 93%
O=C(Nc1ccccc1)[C@@H]1CCCN1C(=O)c1cnc2cc(O)c(O)cc2c1	–	–	23	inhibition [3]: 44%
O=C(Nc1ccccc1)[C@@H]1CCCN1C(=O)c1cc2c(O)cc(O)cc2o1	27.7	20.1	–	–
CCN(CC)C(=O)C[C@H](NC(=O)c1ccccc1)C(=O)Nc1nc2cc(O)c(O)cc2s1	–	–	16	inhibition [3]: 13%
O=C(Nc1ccccc1)[C@@H]1CCCN1C(=O)c1cc2cc(O)c(O)cc2[nH]1	–	–	36	inhibition [3]: 44%
O=C(Nc1ccccc1)c1cc2cc(O)c(O)cc2[nH]1	6.9	3.44	–	–
O=C(CN(C(=O)c1ccccc1)c1ccccc1)Nc1nc2cc(O)c(O)cc2s1	–	2.07	56	–
O=C(Nc1nc2cc(O)c(O)cc2s1)c1ccc(Cl)cc1	5.97	6.66	–	–
Cc1ccc(C(=O)Nc2nc3cc(O)c(O)cc3s2)cc1	6.39	15.4	–	–
Cc1ccc(S(=O)(=O)N[C@H](C)C(=O)Nc2nc3cc(O)c(O)cc3s2)cc1	–	–	14	inhibition [3]: 26%

SMILES	IC50 [1] [µM]	IC50 [2] [µM]	inhibition [4] [%]	other results
O=[N+]([O-])c1ccc2nc(NC(=S)Nc3ccc(I)cc3)sc2c1	11.2	6.51	–	–
Cc1ccc(S(=O)(=O)N[C@H](C(=O)Nc2nc3cc(O)c(O)cc3s2)C(C)(C)C)cc1	–	5.74	44	–
O=C(Nc1ccccc1)[C@@H]1CCCN1C(=O)c1nc2cc(O)c(O)cc2s1	11.6	4	–	–
O=C(CCNC(=O)c1ccccc1)Nc1nc2cc(O)c(O)cc2s1	–	–	23	inhibition [3]: 38%
Cc1ccc(S(=O)(=O)N[C@@H](Cc2ccccc2)C(=O)Nc2nc3cc(O)c(O)cc3s2)cc1	–	3.66	33	–
O=C(Nc1ccccc1)[C@@H]1CCCN1C(=O)c1ccc2cc(O)c(O)cc2c1	–	–	9	inhibition [3]: 42%
O=C(N[C@@H](Cc1ccc(O)cc1)C(=O)Nc1nc2cc(O)c(O)cc2s1)c1ccccc1	–	4.59	63	–
O=C(Nc1ccccc1)c1nc2cc(O)c(O)cc2s1	27	9.19	–	Stabilty [12]: 94%; remaining at 1.5 h [13]: 95%; Stabilty [14]: 88%; Stabilty [15]: 95%; remaining at 20 h [16]: 95%; remaining at 0.25 h [17]: 95%
Cc1ccc(S(=O)(=O)NC(CSCc2ccccc2)C(=O)Nc2nc3cc(O)c(O)cc3s2)cc1 (single isomer, unassigned)	–	2.13	57	–
O=C(Nc1nc2cc(O)c(O)cc2s1)c1ccccc1	27	9.19	–	Stabilty [12]: 61%; Activity [5]: 75%; Activity [6]: 100%; remaining at 1.5 h [13]: 95%; Stabilty [14]: 83%; Activity [7]: 90%; Stabilty [15]: 67%; Activity [8]: 57%; remaining at 20 h [16]: 95%; Activity [9]: 77%; remaining at 0.25 h [17]: 95%; Activity [10]: 80%; Activity [11]: 91%
O=C(Nc1ccccc1)[C@@H]1CCCN1C(=O)c1cc2cc(O)c(O)cc2s1	4.01	3.43	–	–
O=C(Nc1ccccc1)c1cnc2cc(O)c(O)cc2c1	3.63	6.38	–	–
O=C(Nc1nc2ccc([N+](=O)[O-])cc2s1)c1ccc(I)cc1	–	–	36	inhibition [3]: 49%
O=C(O)C[C@H](NC(=O)c1ccccc1)C(=O)Nc1nc2cc(O)c(O)cc2s1	–	–	32	inhibition [3]: 45%
CC[C@H](C)[C@H](NS(=O)(=O)c1ccc(C)cc1)C(=O)Nc1nc2cc(O)c(O)cc2s1	–	5.35	33	–
O=C(Nc1nc2cc(O)c(O)cc2s1)C(c1ccc(O)cc1)c1ccc(O)cc1	–	–	45	inhibition [3]: 54%
Cc1ccc(S(=O)(=O)N2CCC[C@@H]2C(=O)Nc2nc3cc(O)c(O)cc3s2)cc1	–	–	–	Activity [5]: 97%; Activity [6]: 100%; Activity [7]: 94%; Activity [8]: 83%; Activity [9]: 100%; Activity [10]: 96%; Activity [11]: 93%
